Results as given in ChEMBL document CHEMBL1150419, “Structure-activity relationships of a peptide inhibitor of the human FcRn:human IgG interaction” (Bioorg Med Chem, 2008).
Bridge positions count the residues as written; N and C are the ends. Peptide text beside a SMILES is read from it.

Columns and labels:
[1] = target: T1, IgG receptor FcRn large subunit p51 (Homo sapiens, UniProt P55899); assay: Inhibition of human IgG binding to soluble human FcRn by ELISA
Summary of the method: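 Biotinylated soluble human FcRn immobilized on neutravidin plates, incubated with hIgG (3 nM, constant) and peptide at varying concentrations for 2 h at 37 °C. After washing, bound hIgG detected with peroxidase-conjugated hIgG-specific Fab fragments.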

[2] = Stability in presence of subtilisin assessed as intact peptide after 1 hr; assay type: ADME; conditions: subtilisin (protease solution); read-out: Stability
Summary of the method: (§1)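 Peptide dissolved in PBS at 0.3 mg/mL and treated with a 470-fold molar excess of Subtilisin Carlsberg. The fraction of intact peptide remaining was recorded.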

[3] = Stability in presence of subtilisin assessed as intact peptide after 18 hrs; assay type: ADME; conditions: subtilisin (protease solution); read-out: Stability; summary of the method: as §1
[4] = target: T1, IgG receptor FcRn large subunit p51; assay: Binding affinity to human FcRn at pH 6 by surface plasmon resonance assay
Summary of the method: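 Soluble human FcRn coupled to the dextran surface of a CM5 chip; peptide dilutions flowed over the chip. The equilibrium response at each dilution was plotted against concentration and fitted to a steady-state affinity model to give Kd.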

[5] = target: T1, IgG receptor FcRn large subunit p51; assay: Binding affinity to human FcRn at pH 7.4 by surface plasmon resonance assay
Summary of the method: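 Soluble human FcRn coupled to the dextran surface of a CM5 chip; peptide dilutions flowed over the chip. Equilibrium response at each dilution plotted against concentration, and Kd fitted with a steady-state affinity model.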

T1 sequence (P55899 whole entry, the tested form may be a part): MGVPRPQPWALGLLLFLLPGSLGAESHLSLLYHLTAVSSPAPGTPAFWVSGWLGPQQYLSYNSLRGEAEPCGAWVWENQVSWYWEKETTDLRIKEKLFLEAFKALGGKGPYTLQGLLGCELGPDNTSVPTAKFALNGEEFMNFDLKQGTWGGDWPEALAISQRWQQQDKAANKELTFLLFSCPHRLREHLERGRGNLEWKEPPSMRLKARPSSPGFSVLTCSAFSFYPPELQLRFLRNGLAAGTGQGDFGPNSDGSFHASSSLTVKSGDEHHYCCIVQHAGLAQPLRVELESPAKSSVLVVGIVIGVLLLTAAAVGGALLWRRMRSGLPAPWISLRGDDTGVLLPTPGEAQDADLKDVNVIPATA

| SMILES | IC50 [1] [µM] | remaining at 1 h [2] [%] | remaining at 18 h [3] [%] | Kd [4] [µM] | Kd [5] [µM] |
| --- | --- | --- | --- | --- | --- |
| CC(C)C[C@@H](C(=O)N[C@@H](Cc1ccc(O)cc1)C(=O)N1CCC[C@H]1C(=O)N[C@@H](CS)C(=O)O)N(C)C(=O)CNC(=O)[C@@H](C)NC(=O)[C@H](Cc1ccccc1)NC(=O)[C@H](Cc1cnc[nH]1)NC(=O)CNC(=O)[C@@H](C)N(C)C(=O)[C@@H](NC(=O)[C@H](Cc1ccccc1)NC(=O)[C@@H](N)CCCNC(=N)N)C(C)(C)S | 8 | 100 | 95 | – | – |
| CC(C)C[C@@H](C(=O)N[C@@H](Cc1ccc(O)cc1)C(=O)N1CCC[C@H]1C(=O)N[C@@H](CS)C(=O)O)N(C)C(=O)CN(C)C(=O)CNC(=O)[C@H](Cc1ccccc1)NC(=O)[C@H](CC1CCNCC1)NC(=O)CNC(=O)[C@@H](NC(=O)[C@@H](NC(=O)[C@H](Cc1ccccc1)NC(=O)[C@@H](N)CCCNC(=N)N)C(C)(C)S)[C@@H](C)O | 85 | – | – | 5.2 | 6.4 |
| C[C@@H](O)[C@H](NC(=O)[C@@H](NC(=O)[C@H](Cc1ccccc1)NC(=O)[C@H](CCCN=C(N)N)NC(=O)[C@@H](N)CCC(N)=O)C(C)(C)S)C(=O)NCC(=O)N[C@@H](Cc1cnc[nH]1)C(=O)N[C@@H](Cc1ccccc1)C(=O)N[C@H](Cc1ccccc1)C(=O)NCC(=O)N1CCC[C@H]1C(=O)N[C@@H](Cc1ccc(O)cc1)C(=O)N1CCC[C@H]1C(=O)N[C@@H](CS)C(=O)N[C@@H](CC(N)=O)C(=O)NCC(=O)N1CCC[C@H]1C(=O)O | 39 | 5 | 0 | 18.3 | – |

Continued by falling IC50 [1], values first:

| IC50 [1] [µM] | remaining at 1 h [2] [%] | remaining at 18 h [3] [%] | Kd [4] [µM] | Kd [5] [µM] | SMILES |
| --- | --- | --- | --- | --- | --- |
| 64 | – | – | 22 | 78 | CC[C@H](C)[C@H](NC(=O)[C@@H](NC(=O)[C@@H](N)CCCCN)[C@@H](C)CC)C(=O)N[C@H]1CSSC[C@@H](C(=O)N[C@@H](CCC(N)=O)C(=O)NCC(=O)N[C@@H](CCCCN)C(=O)O)NC(=O)[C@H](Cc2ccc(O)cc2)NC(=O)[C@H](CCSC)NC(=O)CNC(=O)CNC(=O)[C@H](Cc2ccccc2)NC(=O)[C@H](Cc2cnc[nH]2)NC(=O)CNC(=O)[C@@H]2CCCN2C(=O)[C@H](CO)NC1=O (H-KIICSPGHFGGMYCQGK-OH; disulfide 4-14) |
| 2 | 5 | 0 | 0.25 | – | CC(C)C[C@H](NC(=O)CNC(=O)CNC(=O)[C@H](Cc1ccccc1)NC(=O)[C@H](Cc1cnc[nH]1)NC(=O)CNC(=O)[C@@H](NC(=O)[C@@H](NC(=O)[C@H](Cc1ccccc1)NC(=O)[C@H](CCCNC(=N)N)NC(=O)[C@@H](N)CCC(N)=O)C(C)(C)S)[C@@H](C)O)C(=O)N[C@@H](Cc1ccc(O)cc1)C(=O)N1CCC[C@H]1C(=O)N[C@@H](CS)C(=O)N[C@@H](CC(N)=O)C(=O)NCC(=O)N1CCC[C@H]1C(=O)O |
